“And” between values parts separate entries of the source, which are not always exact repeats. Equal entries are not always repeated.
Tested on: Fibroblast
Experiment: Multiplex assay against human fibroblast
Format: toxicity, cell-based
How it was run: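 With compound added, live cells were imaged on a CQ1 microscope at 37°C and 5% CO2; staining with Hoechst33342, BioTracker Green Microtubule Cytoskeleton Dye, MitoTracker Red and Annexin V Alexa Fluor 680 had been done at seeding. The CellPathfinder machine-learning gating scheme split cells into Hoechst high-intensity objects or normal cells, normal cells into healthy, pyknosed or fragmented nuclei, and pyknosed cells into mitotic or apoptotic. The tubulin, mitochondrial-mass and membrane-permeability phenotypes are per cents of healthy-nucleus cells.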

[1] = 12 h, 1 µM, compound concentration 1 uM
[2] = 12 h, 10 µM, compound concentration 10 uM
[3] = 24 h, 1 µM, compound concentration 1 uM
[4] = 24 h, 10 µM, compound concentration 10 uM
[5] = 48 h, 1 µM, compound concentration 1 uM
[6] = 48 h, 10 µM, compound concentration 10 uM

## CC(C)(C)c1cc(C(C)(C)C)c(NC(=O)c2c[nH]c3ccccc3c2=O)cc1O [IVACAFTOR]
[1]
  Population Apoptotic (%): 10.53% and 22.22%
  Population Healthy Nuclei (%): 60.13% and 75%
  Population Hoechst High Intensity Objects (%): 0%
  Population Membrane Permeable-Phenotype (%): 1.09% and 0.74%
  Population Mitotic Cells (%): 89.47% and 77.78%
  Population Normal (%): 100%
  Population Pyknosed Nuclei (%): 24.84% and 20%
  Population Tubulin-Different-Phenotype (%): 15.22% and 9.63%
  Total Cell Count: 153 and 180
[2]
  Population Apoptotic (%): 15.07% and 33.33%
  Population Fragmented Nuclei (%): 15.18% and 7.21%
  Population Healthy Nuclei (%): 46.6% and 73.87%
  Population Hoechst High Intensity Objects (%): 0%
  Population Membrane Permeable-Phenotype (%): 0% and 3.05%
  Population Mitochondria Different-Phenotype (%): 21.35% and 13.41%
  Population Mitotic Cells (%): 84.93% and 66.67%
  Population Normal (%): 100%
  Population Pyknosed Nuclei (%): 38.22% and 18.92%
  Population Tubulin-Different-Phenotype (%): 24.72% and 29.27%
  Total Cell Count: 191 and 222
[3]
  Population Apoptotic (%): 2.7% and 8%
  Population Fragmented Nuclei (%): 9.82% and 4.92%
  Population Healthy Nuclei (%): 67.48% and 81.42%
  Population Hoechst High Intensity Objects (%): 0%
  Population Membrane Permeable-Phenotype (%): 3.64% and 2.01%
  Population Mitochondria Different-Phenotype (%): 10.91% and 10.07%
  Population Mitotic Cells (%): 97.3% and 92%
  Population Normal (%): 100%
  Population Pyknosed Nuclei (%): 22.7% and 13.66%
  Population Tubulin-Different-Phenotype (%): 11.82% and 11.41%
  Total Cell Count: 163 and 183
[4]
  Population Apoptotic (%): 13.85% and 28.57%
  Population Fragmented Nuclei (%): 9.6% and 8.97%
  Population Healthy Nuclei (%): 53.67% and 78.48%
  Population Hoechst High Intensity Objects (%): 0%
  Population Membrane Permeable-Phenotype (%): 2.11% and 0.57%
  Population Mitochondria Different-Phenotype (%): 21.05% and 24.57%
  Population Mitotic Cells (%): 86.15% and 71.43%
  Population Normal (%): 100%
  Population Pyknosed Nuclei (%): 36.72% and 12.56%
  Population Tubulin-Different-Phenotype (%): 45.26% and 44%
  Total Cell Count: 177 and 223
[5]
  Population Fragmented Nuclei (%): 10.22% and 4.66%
  Population Healthy Nuclei (%): 83.33% and 86.53%
  Population Hoechst High Intensity Objects (%): 0%
  Population Membrane Permeable-Phenotype (%): 1.94% and 0%
  Population Mitotic Cells (%): 75% and 94.12%
  Population Normal (%): 100%
  Population Pyknosed Nuclei (%): 6.45% and 8.81%
  Population Tubulin-Different-Phenotype (%): 7.74% and 11.98%
  Total Cell Count: 186 and 193
[6]
  Population Apoptotic (%): 21.88% and 28.57%
  Population Fragmented Nuclei (%): 11.48% and 7.92%
  Population Healthy Nuclei (%): 73.21% and 86.25%
  Population Hoechst High Intensity Objects (%): 0%
  Population Membrane Permeable-Phenotype (%): 0.65% and 0.97%
  Population Mitochondria Different-Phenotype (%): 25.49% and 13.53%
  Population Mitotic Cells (%): 78.12% and 71.43%
  Population Normal (%): 100%
  Population Pyknosed Nuclei (%): 15.31% and 5.83%
  Population Tubulin-Different-Phenotype (%): 24.18% and 39.61%
  Total Cell Count: 209 and 240

## CN1[C@@H](CC(=O)c2ccccc2)CCC[C@H]1C[C@H](O)c1ccccc1.Cl [LOBELINE HYDROCHLORIDE]
[1]
  Population Apoptotic (%): 11.11% and 18.52%
  Population Fragmented Nuclei (%): 12.29% and 4.19%
  Population Healthy Nuclei (%): 57.54% and 81.68%
  Population Hoechst High Intensity Objects (%): 0%
  Population Membrane Permeable-Phenotype (%): 3.88% and 3.21%
  Population Mitochondria Different-Phenotype (%): 13.59% and 7.05%
  Population Mitotic Cells (%): 88.89% and 81.48%
  Population Normal (%): 100%
  Population Pyknosed Nuclei (%): 30.17% and 14.14%
  Population Tubulin-Different-Phenotype (%): 15.53% and 14.1%
  Total Cell Count: 179 and 191
[2]
  Population Apoptotic (%): 16.36% and 11.43%
  Population Fragmented Nuclei (%): 9.48% and 12.07%
  Population Healthy Nuclei (%): 64.45% and 72.84%
  Population Hoechst High Intensity Objects (%): 0%
  Population Membrane Permeable-Phenotype (%): 8.09% and 4.73%
  Population Mitochondria Different-Phenotype (%): 25% and 14.79%
  Population Mitotic Cells (%): 83.64% and 88.57%
  Population Normal (%): 100%
  Population Pyknosed Nuclei (%): 26.07% and 15.09%
  Population Tubulin-Different-Phenotype (%): 35.29% and 43.2%
  Total Cell Count: 211 and 232
[3]
  Population Fragmented Nuclei (%): 8.95% and 0.5%
  Population Healthy Nuclei (%): 64.21% and 85.07%
  Population Hoechst High Intensity Objects (%): 0%
  Population Membrane Permeable-Phenotype (%): 3.28% and 3.51%
  Population Mitochondria Different-Phenotype (%): 11.48% and 7.02%
  Population Mitotic Cells (%): 96.08% and 82.76%
  Population Normal (%): 100%
  Population Pyknosed Nuclei (%): 26.84% and 14.43%
  Population Tubulin-Different-Phenotype (%): 28.69% and 18.13%
  Total Cell Count: 190 and 201
[4]
  Population Fragmented Nuclei (%): 9.69% and 11.42%
  Population Healthy Nuclei (%): 75.77% and 77.95%
  Population Hoechst High Intensity Objects (%): 0%
  Population Membrane Permeable-Phenotype (%): 2.33% and 2.02%
  Population Mitochondria Different-Phenotype (%): 22.09% and 12.12%
  Population Mitotic Cells (%): 93.94% and 66.67%
  Population Normal (%): 100%
  Population Pyknosed Nuclei (%): 14.54% and 10.63%
  Population Tubulin-Different-Phenotype (%): 43.02% and 41.41%
  Total Cell Count: 227 and 254
[5]
  Population Apoptotic (%): 23.08% and 23.53%
  Population Fragmented Nuclei (%): 9.22% and 3.83%
  Population Healthy Nuclei (%): 84.47% and 88.04%
  Population Hoechst High Intensity Objects (%): 0%
  Population Membrane Permeable-Phenotype (%): 1.15% and 1.63%
  Population Mitochondria Different-Phenotype (%): 8.62% and 3.26%
  Population Mitotic Cells (%): 76.92% and 76.47%
  Population Normal (%): 100%
  Population Pyknosed Nuclei (%): 6.31% and 8.13%
  Population Tubulin-Different-Phenotype (%): 9.2% and 7.07%
  Total Cell Count: 206 and 209
[6]
  Population Apoptotic (%): 30.77% and 35.71%
  Population Fragmented Nuclei (%): 10.79% and 10.97%
  Population Healthy Nuclei (%): 83.82% and 83.12%
  Population Hoechst High Intensity Objects (%): 0%
  Population Membrane Permeable-Phenotype (%): 1.98% and 6.09%
  Population Mitochondria Different-Phenotype (%): 11.39% and 5.58%
  Population Mitotic Cells (%): 69.23% and 64.29%
  Population Normal (%): 100%
  Population Pyknosed Nuclei (%): 5.39% and 5.91%
  Population Tubulin-Different-Phenotype (%): 12.38% and 25.89%
  Total Cell Count: 241 and 237
